Measured values gathered from unrelated publications.
Compare with care: the assays were run in different laboratories.
Dipeptidyl peptidase 2: Dipeptidyl peptidase 2 (Homo sapiens, UniProt Q9UHL4)
PTGS2: Prostaglandin G/H synthase 2 (PTGS2, Homo sapiens, UniProt P35354)
NPY2R: Neuropeptide Y receptor type 2 (NPY2R, Homo sapiens, UniProt P49146)
CASP7: Caspase-7 (CASP7, Homo sapiens, UniProt P55210)

`N#Cc1ccc(NCCNCC(=O)N2N=CCC2C#N)nc1` (stereo not drawn) has an inhibition of 8% (Dipeptidyl peptidase 2; enzyme activity, inhibitor; 1 µM).
`Cn1cc(-c2cc(F)cc(N3CCn4c(cc5c4CCCC5)C3=O)c2CO)cc(Nc2ccc(N3CCN(C4COC4)CC3)cn2)c1=O` has an inhibition of 5% (Dual specificity tyrosine-phosphorylation-regulated kinase 3 (DYRK3, Homo sapiens, UniProt O43781); enzyme activity, inhibitor; 0.1 µM).
The inhibition of `CN(C)C(=O)COC(=O)Cc1ccc(OC(=O)c2ccc(NC(=N)N)cc2)cc1` is reported as 20% (Dipeptidyl peptidase 2; enzyme activity, inhibitor; 10 µM).
For `Nc1ccc(-c2nc3ccccc3s2)c(-c2ccc(O)cc2)c1`, the inhibition was 15.3% (PTGS2; enzyme activity, inhibitor, absorbance; 10 µM).
`CC(C)N1CCC[C@H]1CNC(=O)c1cn(C2CCCC2)c(=O)c2c1c1ccccc1n2C` has an inhibition of 3% (NPY2R; ligand displacement, radioligand; 10 µM).
With `CC(C)C[C@H](NC(=O)[C@H](Cc1ccccc1)NC(=O)c1cnccn1)B(O)O` the inhibition was < 5% (Serine protease HTRA2, mitochondrial (HTRA2, Homo sapiens, UniProt O43464); enzyme activity, inhibitor; 33 µM).
For `Cn1cc(-c2cccc(N3CCc4c(sc5c4CC(C)(C)C5)C3=O)c2CO)cc(Nc2ccncn2)c1=O`, the inhibition was 10% (Protein kinase C zeta type (PRKCZ, Homo sapiens, UniProt Q05513); enzyme activity, inhibitor; 1 µM).
The inhibition of `C1=Cc2ccccc2Nc2ccccc21` is reported as ~87% (Dihydrofolate reductase (folA, Escherichia coli, UniProt P0ABQ4); enzyme activity, inhibitor; 1 mM).
With `Oc1ccc(-c2ncccc2-c2nc3ccccc3s2)cc1` the inhibition was 8% (PTGS2; enzyme activity, inhibitor, absorbance; 10 µM).
For `O=C(Nc1cccnn1)N1CCN([C@@H]2CCOc3cc(C(F)(F)F)ccc32)CC1`, the inhibition was 0% (Melanocyte-stimulating hormone receptor (Mc1r, Mus musculus, UniProt Q01727); cell-free assay; 20 µM).
`CCN(CC)CCCC[C@H](NC(=O)[C@H](CC(C)C)NC(=O)[C@H](C)NC(=O)[C@H](Cc1ccccc1)NC(=O)c1ccc(C(C)(C)C)cc1)C(=O)N[C@@H](CO)C(=O)OC` has an inhibition of 10% (NPY2R; ligand displacement, radioligand; 10 µM).
The inhibition of `CCOC(=O)c1ccc(OC(=O)CCCCCNC(=N)N)cc1` is reported as 1% (CASP7; enzyme activity, inhibitor; 10 µM).
With `Nc1ccc(-c2nc3ccccc3s2)c(-c2cccc(O)c2)c1` the inhibition was 33.3% (PTGS2; enzyme activity, inhibitor, absorbance; 10 µM).
With `COc1cc(Nc2ncc(F)c(Nc3ccc4c(n3)NC(=O)C(C)(C)O4)n2)cc(OC)c1OC` the inhibition was 38% (Serine/threonine-protein kinase pim-3 (PIM3, Homo sapiens, UniProt Q86V86); binding, competition with immobilised ligand; 10 µM).
For `CS(=O)(=O)c1ccc(-c2ncc(Cl)cc2-c2nc3ccccc3s2)cc1`, the inhibition was 98% (PTGS2; enzyme activity, inhibitor, absorbance; 10 µM).
`C#Cc1n[nH]c2c(-c3cn(C(C)c4ccccn4)c(=O)[nH]c3=O)cc(F)cc12` (stereo not drawn) has an inhibition of 6.6% (Platelet-derived growth factor receptor beta (PDGFRB, Homo sapiens, UniProt P09619); enzyme activity, inhibitor; 1 µM).
For `CN(C)Cc1ccc(-c2nc3ccccc3s2)c(-c2cccc(O)c2)c1`, the inhibition was 1% (PTGS2; enzyme activity, inhibitor, absorbance; 10 µM).
`N=C(N)c1ccc2cc(OC(=O)c3ccc(N=C(N)N)cc3)ccc2c1` gave an inhibition of 1% (CASP7; enzyme activity, inhibitor; 10 µM).
The inhibition of `NS(=O)(=O)c1ccc(-c2ncc(Cl)cc2-c2nc3ccccc3s2)cc1` is reported as 100% (PTGS2; enzyme activity, inhibitor, absorbance; 10 µM).
With `CC(C)Cn1cnc2c(N)nc3ccccc3c21` the inhibition was 76% (Alpha-1D adrenergic receptor (ADRA1D, Homo sapiens, UniProt P25100); ligand displacement, radioligand; 10 µM).
The inhibition of `CC(=O)N[C@@H](CC(=O)O)C(=O)N[C@@H](CC(N)=O)C(=O)N[C@@H](CC(C)C)C(=O)N[C@H](C=O)CC(=O)O` is reported as 8% (CASP7; enzyme activity, inhibitor; 5 nM).
